Assay results collected from several papers.
Protocols differ between the studies behind these lines.
FGFR3 G697C: Fibroblast growth factor receptor 3 (FGFR3, Homo sapiens, UniProt P22607, G697C)
FGFR3: Fibroblast growth factor receptor 3 (FGFR3, Homo sapiens, UniProt P22607)

| SMILES | target | observed | action | method | tested at | endpoint | result |
| --- | --- | --- | --- | --- | --- | --- | --- |
| CN(C)c1ncc(F)c(-c2cnn3ncccc23)n1 | FGFR3 G697C | binding | – | – | 1 µM | remaining binding | 100% |
| COc1cc2ncnc(Nc3ccc(Oc4ccccc4)c(C)c3C)c2cc1OC | FGFR3 | enzyme activity | inhibitor | – | 1 µM | inhibition | -2% |
| Cc1ccc(NC(=O)c2ccc(CN3CCN(C)CC3)cc2)cc1Nc1nc(-c2cccnc2)cs1 | FGFR3 | cell-free assay | – | – | 0.5 µM | remaining signal | 94.3% |
| CC/C(=N\NC(=O)NCc1cccc(O)c1)c1ccc(O)c(C)c1O | FGFR3 | enzyme activity | inhibitor | – | 0.1 µM | inhibition | 2.2% |
| Cc1nc(Cc2cccc(C(F)(F)F)c2)sc1-c1ccc(C(N)=O)nc1 | FGFR3 | cell-free assay | – | competition with immobilised ligand | 1 µM | remaining binding | 100% |
| COc1ccnn2ncc(-c3ccnc(N(C)C)n3)c12 | FGFR3 G697C | binding | – | – | 1 µM | remaining binding | 100% |
| COc1ccc(COc2ccc(Cc3cnc(N)nc3N)cc2OC)cc1 | FGFR3 | cell-free assay | – | – | 0.5 µM | remaining signal | 105% |
| CCC(=O)N[C@H]1CC[C@@H](C(=O)N(C)c2ccc(-c3nc4ccccc4o3)cc2)C1 | FGFR3 | cell-free assay | – | competition with immobilised ligand | 1 µM | remaining binding | 98% |
| CC(C)(C)c1nc2c(s1)c1nc(N)ncc1c1ccc(NS(=O)(=O)c3c(F)cccc3F)c(F)c12 | FGFR3 | enzyme activity | inhibitor | radiometric | 1 µM | remaining activity | 91% |
| O=C(O)[C@@H]1[C@@H](Cn2nnc3ccccc3c2=O)CC[C@H]1C(=O)c1ccc(OCCC2CCOCC2)cc1 | FGFR3 G697C | cell-free assay | – | competition with immobilised ligand | 1 µM | remaining binding | 92% |
| CN(c1nccc(-c2cnn3ncccc23)n1)C1CC1 | FGFR3 G697C | binding | – | – | 1 µM | remaining binding | 100% |
| C[C@H](c1cccc(C#N)c1)n1cc(Cl)cc(C(N)=O)c1=N | FGFR3 | cell-free assay | – | competition with immobilised ligand | 1 µM | remaining binding | 88% |
| CNc1cccc2cc(C(=O)Nc3ccc(C(=O)O)cc3)c(=O)[nH]c12 | FGFR3 | enzyme activity | inhibitor | – | 10 µM | inhibition | -1.1% |
| COc1cc2ncnc(Nc3ccc(F)c(Cl)c3)c2cc1OCCCN1CCOCC1 | FGFR3 | cell-free assay | – | – | 0.5 µM | remaining signal | 79.3% |
| CCN(CC)c1ccc(C2=NNC(=O)CC2C)cc1[N+](=O)[O-] (centres unmarked) | FGFR3 | enzyme activity | inhibitor | – | 10 µM | remaining activity | 93% |
| CS(=O)(=O)Nc1cccc(-c2csc(NC(=O)CSc3nc4nccnc4c(=O)n3CCc3ccccc3)n2)c1 | FGFR3 | enzyme activity | inhibitor | – | 10 µM | inhibition | -15% |
| F[C@@H]1CCN(c2nccc(-c3cnn4ncccc34)n2)C1 | FGFR3 | binding | – | – | 1 µM | remaining binding | 100% |
| CNCc1ccc(-c2cc(-c3nc(-c4ccc(S(=O)(=O)C(C)C)cc4)cnc3N)on2)cc1 | FGFR3 | enzyme activity | inhibitor | – | 2 µM | inhibition | 10% |

| SMILES | target | observed | action | method | tested at | endpoint | result |
| --- | --- | --- | --- | --- | --- | --- | --- |
| Cc1sc(C(=O)NC2COC2)cc1-n1cc(NC(=O)Nc2c(F)cccc2Cl)cn1 | FGFR3 | enzyme activity | inhibitor | – | 10 µM | remaining activity | 137% |
| CN(C)c1ncnc(-c2ccc3nc(Nc4cc(CN5CCN(C(=O)CC(F)(F)F)CC5)ccn4)[nH]c3c2)c1Cl | FGFR3 | cell-free assay | – | competition with immobilised ligand | 1 µM | remaining binding | 100% |
| O=C(Nc1cnn(-c2csc(C(=O)NC3COC3)c2)c1)Nc1ccccc1Cl | FGFR3 | enzyme activity | inhibitor | – | 5 µM | remaining activity | 97.8% |
| N[C@H]1CCN(c2nccc(-c3cnn4ncccc34)n2)C1 | FGFR3 G697C | binding | – | – | 1 µM | remaining binding | 100% |
| COc1cc2ncnc(Nc3ccc(Oc4ccccc4)cc3C)c2cc1OC | FGFR3 | enzyme activity | inhibitor | – | 1 µM | inhibition | 5% |
| Nc1ncnc2occ(-c3ccc(NC(=O)Nc4cc(C(F)(F)F)ccc4F)cc3)c12 | FGFR3 | cell-free assay | – | – | 20 µM | remaining signal | 0.75% |
| C[C@@H]1CN(c2cc(-c3n[nH]c4ccc(OC5(C)CC5)cc34)ncn2)C[C@H](C)O1 | FGFR3 G697C | cell-free assay | – | competition with immobilised ligand | 0.1 µM | remaining binding | 86% |
| Cc1ccc(C(=O)Nc2ccc(CN3CCN(C)CC3)c(C(F)(F)F)c2)cc1C#Cc1cnc2cccnn12 | FGFR3 G697C | cell-free assay | – | – | 23.5 nM | remaining signal | 63% |
| COc1cc2nccc(Oc3ccc(NC(=O)c4c5n(n(-c6ccc(F)cc6)c4=O)CCCC5)cc3)c2cc1OC | FGFR3 | enzyme activity | inhibitor | – | 0.1 µM | inhibition | -4% |
| C=CC(=O)Nc1cc(Nc2nccc(Nc3cc(Cl)c(F)cc3C(C)(C)O)n2)c(OC)cc1N1CC[C@@H](N(C)C)C1 | FGFR3 | enzyme activity | inhibitor | – | 1 µM | inhibition | 4% |
| C[C@@]1(Cc2ccc(C#N)cc2)C(=O)N(c2cc(Cl)cc(Cl)c2)c2ncc(C(=O)NC3(c4nc(C5CCC5)no4)CC3)n21 | FGFR3 G697C | cell-free assay | – | competition with immobilised ligand | 1 µM | remaining binding | 100% |
| CNC(=O)c1cc(Oc2ccc(NC(=O)Nc3ccc(Cl)c(C(F)(F)F)c3)cc2)ccn1 | FGFR3 | enzyme activity | inhibitor | – | 0.3 µM | inhibition | 32% |
| Cc1cc(NC(=O)c2cccc3cc(-c4cccc5[nH]nc(N)c45)ccc23)ccc1F | FGFR3 | enzyme activity | inhibitor | – | 0.1 µM | activity vs control | 98% |
| Cc1ccc(Nc2nccc(N(C)c3ccc4c(C)n(C)nc4c3)n2)cc1S(N)(=O)=O | FGFR3 | enzyme activity | inhibitor | – | 10 µM | inhibition | 99% |
| C[C@@H]1CCN(c2nccc(-c3cnn4ncccc34)n2)C1 | FGFR3 G697C | binding | – | – | 1 µM | remaining binding | 100% |
| CO[C@@H](C)c1c(Nc2ccc([C@H](N(C)C(=O)C3CCS(=O)(=O)CC3)C(F)(F)F)cc2)cnc2cc(Cl)nn12 | FGFR3 G697C | cell-free assay | – | competition with immobilised ligand | 1 µM | remaining binding | 86% |
| O=C1NC(=O)c2cc(Nc3ccc(F)cc3)c(Nc3ccc(F)cc3)cc21 | FGFR3 | cell-free assay | – | – | 0.5 µM | remaining signal | 99.7% |
